In ChEMBL document CHEMBL4480410, “Targeting the MKK7-JNK (Mitogen-Activated Protein Kinase Kinase 7-c-Jun N-Terminal Kinase) Pathway with Covalent Inhibitors” (J Med Chem, 2019):
In brackets after ≈: the same amount, converted by molar mass. Activity calls are given as the source filed them. The rule behind the calls is not given here.

Key:
[1] = Inhibition of N-terminal His-tagged MKK7 beta1 S273D/T275D double mutant (unknown origin) expressed in insect cells using JNK1 K55M mutant as substrate by ADP-Glo assay; parameters: species or system Homo sapiens
Procedure, shortened: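 ADP-Glo luminescence run per supplier protocol. Kinase: MKK7 beta1 (aa 1-462, TEV-cleavable N-terminal His6 tag, S273D/T275D) expressed in Sf9 insect cells, used at 20 nM. Substrate: JNK1 K55M at 5 µM. Compound dispensed acoustically; read on plate reader.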

[2] = molecular target: Epidermal growth factor receptor (Homo sapiens, UniProt P00533); experiment: Inhibition of wild type EGFR (unknown origin) by HTRF assay
[3] = molecular target: Epidermal growth factor receptor (Homo sapiens, UniProt P00533, L858R/T790M); experiment: Inhibition of EGFR L858R/T790M double mutant (unknown origin) by HTRF assay
[4] = molecular target: T1, Dual specificity mitogen-activated protein kinase kinase 7 (Mus musculus) (UniProt Q8CE90); experiment: Inhibition of MKK7 in mouse DRG cells assessed as reduction in JNK phosphorylation at 1 uM after 2 hrs by Western blot analysis; assay type: cell-based
T1 sequence (whole entry): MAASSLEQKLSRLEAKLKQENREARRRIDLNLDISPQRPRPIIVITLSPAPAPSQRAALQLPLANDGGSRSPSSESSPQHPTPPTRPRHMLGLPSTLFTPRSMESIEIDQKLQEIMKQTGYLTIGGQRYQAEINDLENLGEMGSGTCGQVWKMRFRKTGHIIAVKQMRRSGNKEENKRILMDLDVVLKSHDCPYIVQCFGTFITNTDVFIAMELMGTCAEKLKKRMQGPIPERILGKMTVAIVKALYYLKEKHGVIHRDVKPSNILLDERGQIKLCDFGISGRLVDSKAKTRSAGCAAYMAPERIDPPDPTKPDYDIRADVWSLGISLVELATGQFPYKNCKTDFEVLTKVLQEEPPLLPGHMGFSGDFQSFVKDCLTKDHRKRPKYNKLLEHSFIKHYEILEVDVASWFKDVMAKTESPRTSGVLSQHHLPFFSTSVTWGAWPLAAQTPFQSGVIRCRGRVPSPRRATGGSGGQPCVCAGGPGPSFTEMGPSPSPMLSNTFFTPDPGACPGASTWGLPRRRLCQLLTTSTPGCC
Procedure, shortened: (§1)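 Dissociated DRG neurons plated on laminin for 3 h, medium replaced, compound added for a further 2 h. Neurons lysed in RIPA buffer with phosphatase inhibitors. Western blots probed for phospho-cJun, cJun, phospho-JNK and JNK.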

[5] = molecular target: T1, Dual specificity mitogen-activated protein kinase kinase 7 (Mus musculus); experiment: Inhibition of MKK7 in mouse DRG cells assessed as reduction in cJUN phosphorylation at 1 uM after 2 hrs by Western blot analysis; assay type: cell-based; procedure, shortened: as §1
[6] = Kinetic solubility of the compound in Hepes buffer at pH 7.4 after 90 mins; assay type: physicochemical; details: read-out: Kinetic_solubility
Procedure, shortened: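 Compound diluted from 10 mM DMSO stock to 500 µM final in 50 mM Hepes, pH 7.4, shaken 90 min at room temperature. Filtered through 0.2 µm PVDF, then OD scanned 250–500 nm in 10 nm steps. Solubility taken from AUC, normalized to a dilution in acetonitrile.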

[7] = Permeability of the compound assessed as drug flux at 500 uM after 16 hrs by PAMPA; assay type: ADME
Procedure, shortened: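 10 mM DMSO stock diluted to 500 µM final in 50 mM Hepes pH 7.4 on membrane coated with 10% dioleoylphosphatidylcholine, 0.5% cholesterol in dodecane; 16 h room temperature, wet chamber.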

[8] = Apparent permeability across apical to basolateral side in human Caco2 cells at 5 uM after 2 hrs by transwell membrane based assay; assay type: ADME, cell-based; details: Caco-2
Procedure, shortened: (§2)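 10 mM DMSO stock diluted to 5 µM final in HBSS pH 7.4; 2 h at 37 °C, 5% CO2 on Caco-2 monolayers grown 21 days on transwell membranes.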

[9] = Apparent permeability across basolateral to apical side in human Caco2 cells at 5 uM after 2 hrs by transwell membrane based assay; assay type: ADME, cell-based, Caco-2; details: caco-2, 2 h, 5 µM; procedure, shortened: as §2
[10] = Apparent permeability across apical to basolateral side in MDCK2-MDR1 cells at 10 uM after 2 hrs by transwell membrane based assay; assay type: ADME, cell-based, Canis lupus familiaris; details: dog, MDCK-MDR1
Procedure, shortened: (§3)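 Compound at 10 µM in HBSS added to apical or basolateral side of MDCKII-MDR1 monolayer, 2 h at 37 °C. Both sides quantified by LC-MS/MS; Papp A–B or B–A from receiver concentration and volume, time, membrane area and initial donor concentration.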

[11] = Apparent permeability across basolateral to apical side in MDCK2-MDR1 cells at 10 uM after 2 hrs by transwell membrane based assay; assay type: ADME, cell-based, Canis lupus familiaris; details: dog, MDCK-MDR1; procedure, shortened: as §3
[12] = Stability in human plasma assessed as compound remaining at 5 uM after 1 hr by LC/MS analysis; assay type: ADME, cell-free; details: read-out: Stability
Procedure, shortened: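 Compound at 5 µM incubated 1 h at 37 °C in human or mouse plasma; percentage remaining quantified by LC/MS.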

[13] = Protein binding in human plasma at 5 uM after 6 hrs by LC/MS analysis; assay type: ADME, cell-free; details: read-out: PPB (converted)
Procedure, shortened: (§4)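 Equilibrium dialysis of plasma with compound at 5 µM, 6 h at 37 °C; final compound concentrations determined by LC/MS to give percent bound.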

[14] = Protein binding in mouse plasma at 5 uM after 6 hrs by LC/MS analysis; assay type: ADME, cell-free; details: read-out: PPB (converted); procedure, shortened: as §4
[15] = molecular target: T2, Dual specificity mitogen-activated protein kinase kinase 7 (Homo sapiens) (UniProt O14733); experiment: Covalent binding affinity to MKK7 (unknown origin) assessed as formation of covalent bond with Cys218 residues by MS/MS analysis
T2 sequence (whole entry): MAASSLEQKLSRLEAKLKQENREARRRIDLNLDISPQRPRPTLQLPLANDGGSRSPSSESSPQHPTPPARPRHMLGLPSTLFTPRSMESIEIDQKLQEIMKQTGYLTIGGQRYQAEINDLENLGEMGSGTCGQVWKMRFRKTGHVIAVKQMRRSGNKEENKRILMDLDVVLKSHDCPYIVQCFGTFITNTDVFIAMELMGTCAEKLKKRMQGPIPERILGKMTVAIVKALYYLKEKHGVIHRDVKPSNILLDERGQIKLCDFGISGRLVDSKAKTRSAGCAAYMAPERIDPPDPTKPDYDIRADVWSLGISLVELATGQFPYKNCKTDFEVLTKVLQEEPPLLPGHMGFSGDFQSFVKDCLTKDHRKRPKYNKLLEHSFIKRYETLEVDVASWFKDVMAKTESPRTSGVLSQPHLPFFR
Procedure, shortened: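 Protein at 1 mg/mL incubated with 2-fold molar excess of compound, 30 min on ice, then denatured and run on 15% SDS gel. Band excised, reduced with 50 mM DTT (1 h, 37 °C), alkylated with 55 mM iodoacetamide (1 h, 20 °C), digested with 0.1 mg/mL trypsin 20 h at 30 °C, acidified with TFA. Analysed by ion-trap MS/MS.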

Sequence of Epidermal growth factor receptor (Homo sapiens, UniProt P00533) (P00533 whole entry): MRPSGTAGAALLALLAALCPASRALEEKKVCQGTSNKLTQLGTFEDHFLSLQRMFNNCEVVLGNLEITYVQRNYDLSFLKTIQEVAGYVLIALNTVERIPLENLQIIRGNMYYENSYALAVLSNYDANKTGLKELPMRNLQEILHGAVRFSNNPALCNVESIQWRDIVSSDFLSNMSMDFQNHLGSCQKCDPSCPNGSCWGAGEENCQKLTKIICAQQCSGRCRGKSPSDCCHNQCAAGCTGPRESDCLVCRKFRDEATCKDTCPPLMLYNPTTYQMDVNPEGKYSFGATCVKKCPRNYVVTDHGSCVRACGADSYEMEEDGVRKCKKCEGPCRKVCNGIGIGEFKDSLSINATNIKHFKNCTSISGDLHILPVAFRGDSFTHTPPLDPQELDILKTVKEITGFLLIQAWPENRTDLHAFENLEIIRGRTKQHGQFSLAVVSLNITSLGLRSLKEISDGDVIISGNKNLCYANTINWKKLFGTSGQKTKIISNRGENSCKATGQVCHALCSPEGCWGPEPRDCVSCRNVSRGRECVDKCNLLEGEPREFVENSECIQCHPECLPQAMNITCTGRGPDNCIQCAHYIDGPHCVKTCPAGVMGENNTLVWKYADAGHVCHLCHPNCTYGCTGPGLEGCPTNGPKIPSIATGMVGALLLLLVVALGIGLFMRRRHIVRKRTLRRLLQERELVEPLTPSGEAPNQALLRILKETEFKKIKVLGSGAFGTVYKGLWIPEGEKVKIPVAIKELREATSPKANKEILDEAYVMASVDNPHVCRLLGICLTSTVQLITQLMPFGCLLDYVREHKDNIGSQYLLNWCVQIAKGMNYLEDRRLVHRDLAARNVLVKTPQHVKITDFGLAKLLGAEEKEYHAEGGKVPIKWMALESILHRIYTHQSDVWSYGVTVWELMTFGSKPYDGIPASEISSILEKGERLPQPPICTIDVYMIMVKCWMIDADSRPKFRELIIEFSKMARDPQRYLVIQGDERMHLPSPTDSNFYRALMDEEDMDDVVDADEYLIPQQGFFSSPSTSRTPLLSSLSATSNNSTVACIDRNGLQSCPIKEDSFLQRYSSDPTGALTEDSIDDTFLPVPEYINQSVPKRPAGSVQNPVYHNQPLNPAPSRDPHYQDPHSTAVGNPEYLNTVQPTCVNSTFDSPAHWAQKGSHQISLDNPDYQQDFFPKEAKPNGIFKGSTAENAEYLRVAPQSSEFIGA
Sequence of Epidermal growth factor receptor (Homo sapiens, UniProt P00533, L858R/T790M) (P00533 25-1210 T790M/L858R limits assumed): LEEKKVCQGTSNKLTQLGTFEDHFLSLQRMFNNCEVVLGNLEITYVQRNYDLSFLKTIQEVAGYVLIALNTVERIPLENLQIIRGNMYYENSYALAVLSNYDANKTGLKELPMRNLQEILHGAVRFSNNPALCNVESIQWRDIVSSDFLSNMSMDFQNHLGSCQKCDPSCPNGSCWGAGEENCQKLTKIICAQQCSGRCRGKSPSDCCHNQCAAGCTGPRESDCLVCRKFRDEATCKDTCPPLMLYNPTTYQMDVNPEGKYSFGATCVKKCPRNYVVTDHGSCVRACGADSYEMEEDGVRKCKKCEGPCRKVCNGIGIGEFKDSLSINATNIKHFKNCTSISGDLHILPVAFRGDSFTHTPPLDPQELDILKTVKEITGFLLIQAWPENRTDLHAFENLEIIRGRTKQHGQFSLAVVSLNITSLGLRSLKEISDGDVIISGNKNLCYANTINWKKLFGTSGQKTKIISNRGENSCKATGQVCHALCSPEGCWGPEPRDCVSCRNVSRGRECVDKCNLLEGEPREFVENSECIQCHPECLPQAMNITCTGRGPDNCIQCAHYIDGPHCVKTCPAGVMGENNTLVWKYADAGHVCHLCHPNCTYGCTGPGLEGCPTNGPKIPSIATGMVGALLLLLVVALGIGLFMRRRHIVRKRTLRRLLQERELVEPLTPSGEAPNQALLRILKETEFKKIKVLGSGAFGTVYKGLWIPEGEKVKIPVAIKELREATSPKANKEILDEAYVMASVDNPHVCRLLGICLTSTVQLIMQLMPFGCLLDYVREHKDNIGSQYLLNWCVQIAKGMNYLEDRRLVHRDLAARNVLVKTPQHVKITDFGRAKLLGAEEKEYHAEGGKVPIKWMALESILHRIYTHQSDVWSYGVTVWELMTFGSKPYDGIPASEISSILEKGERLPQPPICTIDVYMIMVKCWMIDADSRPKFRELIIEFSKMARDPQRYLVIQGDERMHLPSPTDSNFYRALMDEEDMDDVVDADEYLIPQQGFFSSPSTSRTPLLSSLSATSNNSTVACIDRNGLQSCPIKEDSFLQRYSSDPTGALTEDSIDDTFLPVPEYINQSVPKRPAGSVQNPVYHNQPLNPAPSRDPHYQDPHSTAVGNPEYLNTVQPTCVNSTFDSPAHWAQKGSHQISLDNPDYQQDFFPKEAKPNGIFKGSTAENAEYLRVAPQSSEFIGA

SMILES: CCC(=O)N1CCC[C@@H](n2nc(-c3cn(-c4ccc(C(C)=O)cc4)nn3)c3c(N)ncnc32)C1
- IC50 [1]: > 10000 nM
- IC50 [2]: 649 nM
- IC50 [3]: 677 nM
- inhibition [4]: inactive
- inhibition [5]: inactive

SMILES: C=CC(=O)N1CCC[C@@H](n2nc(-c3cn(Cc4nc5ccc(Cl)cn5c4Br)nn3)c3c(N)ncnc32)C1
- IC50 [1]: 669 nM
- IC50 [2]: 85 nM
- IC50 [3]: 104 nM

SMILES: C=CC(=O)N1CCC[C@@H](n2nc(-c3cn(C)c4ccccc34)c3c(N)ncnc32)C1
- IC50 [1]: 302 nM

SMILES: C=CC(=O)N1CCC[C@@H](n2nc(-c3ccc(Oc4ccccc4)cc3)c3c(N)ncnc32)C1 [IBRUTINIB]
- IC50 [1]: 78 nM
- solubility kinetic at 1.5 h [6]: 36 µM (≈ 15.9 µg/mL)
- permeability [7]: 38%
- Papp A→B at 2 h, 5 µM [8]: 40 ×10⁻⁶ cm/s
- Papp [9]: 0.9 ×10⁻⁶ cm/s
- Papp A→B at 2 h, 10 µM [10]: 22 ×10⁻⁶ cm/s
- Papp B→A at 2 h, 10 µM [11]: 3 ×10⁻⁶ cm/s
- remaining at 1 h, 5 µM [12]: 79.7%
- fraction unbound at 6 h, 5 µM [13]: 0.024
- fraction unbound at 6 h, 5 µM [14]: 0.011
- Activity [15]: Active

SMILES: C=CC(=O)N1CCC[C@@H](n2nc(-c3cn(-c4cc(C(F)(F)F)cnc4C#N)nn3)c3c(N)ncnc32)C1
- IC50 [1]: 788 nM
- IC50 [2]: 6 nM
- IC50 [3]: 28 nM

SMILES: C#Cc1nn([C@@H]2CCCN(C(=O)C=C)C2)c2ncnc(N)c12
- IC50 [1]: 40 nM
- Activity [15]: Active
